Most compounds without a hit are left out; they make up all but 2.5% or so of the library.
FN deposition inh – fibronectin deposition inhibition. AH1F fibroblasts, Alexa488-fibronectin deposition fluorescence, overnight. inhibition, % at 12.6 µM. hit rate 0.086% among 350,000;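 active = mean inhibition across replicates of 30% or more, regardless of how many single replicates reach that level; inconclusive = mean under 30% yet at least half of replicates reach 30%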;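 also: positive control wells lacked labelled fibronectin entirely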
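Assay system: AH1F fibroblasts assembling fluorescent fibronectin matrix; Amount: 10000 AH1F cells per well; Buffer or medium: DMEM, 2% serum; Probe or stimulus: Alexa488-fibronectin, 24 nM final in well; Doses: single compound dose, delivered by pin transfer; Incubation: 1 h adhesion, overnight exposure; Measured by: fluorescence 485/525 nm; Read-out: fibronectin deposition inhibition.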
Env fusion inh – blocks HIV Env-driven cell-cell fusion | HeLa-JRFL Env/CEM21 cell fusion, luciferase | inhibition, % at 12.3 µM | hit rate 1.1% among 360,000 | AID 651610;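 active = mean replicate inhibition score of at least 50 and every replicate individually at or above 50; inconclusive = only one of the two criteria met; inactive = mean below 50 and not all replicates reaching 50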;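 also: 0% = plate neutral controls and 100% = maraviroc near 300 nM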
MLL AF4-AF9 inh – inhibitors of human MLL-AF4/AF9 interaction. AlphaScreen, biotin-AF4 peptide binding to FLAG-AF9. inhibition, % at 10 µM. hit rate 0.47% among 350,000. AID 651704;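 active = every replicate reaching a set inhibition limit, whatever the replicate mean, cut at about 25% in these data; inconclusive = mean inhibition reaches that limit but some replicates miss it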;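 also: 0% = plate neutral control median and 100% = total signal loss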
Target sequence (P42568 whole entry, looked up): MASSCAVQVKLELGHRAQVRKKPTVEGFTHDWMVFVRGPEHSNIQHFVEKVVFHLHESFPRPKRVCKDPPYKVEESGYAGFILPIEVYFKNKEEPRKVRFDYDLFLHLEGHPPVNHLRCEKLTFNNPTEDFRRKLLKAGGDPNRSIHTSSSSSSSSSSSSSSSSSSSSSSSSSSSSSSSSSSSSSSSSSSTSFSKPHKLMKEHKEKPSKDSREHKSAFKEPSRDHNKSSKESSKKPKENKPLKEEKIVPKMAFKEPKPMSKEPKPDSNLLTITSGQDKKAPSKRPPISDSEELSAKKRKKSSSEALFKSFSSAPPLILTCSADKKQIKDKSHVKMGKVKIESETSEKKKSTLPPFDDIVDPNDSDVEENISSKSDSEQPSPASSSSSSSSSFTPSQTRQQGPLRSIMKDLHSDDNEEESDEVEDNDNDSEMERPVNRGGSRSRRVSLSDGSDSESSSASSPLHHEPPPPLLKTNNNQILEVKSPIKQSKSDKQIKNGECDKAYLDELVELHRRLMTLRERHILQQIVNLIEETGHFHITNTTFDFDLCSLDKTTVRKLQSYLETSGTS
EWS-Fli block – blocks EWS/Fli oncoprotein-driven transcription; A673 NR0B1-luciferase reporter, viability-normalised; inhibition, % at 12.6 µM; hit rate 0.67% among 350,000; AID 651661;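 active = mean inhibition of at least 50% after viability correction, with every replicate also passing that limit; inconclusive = mean reaches 50% but only one of two replicates passes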;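 also: firefly luciferase signal divided by Alamar Blue viability fluorescence both relative to DMSO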
PAX8 inh HTS – lowers PAX8-driven luciferase in RMG-I cells. RMG-I TPO-luciferase reporter, SteadyGlo, 24 h. inhibition, % at 12.6 µM. hit rate 1.2% among 360,000. AID 652154;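 active = mean replicate inhibition at least 60% with every replicate also reaching 60%; inconclusive = only one of the two criteria is met; inactive = mean below 60% and not all replicates reaching 60%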;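 also: luciferase light reporting Pax8 driven TPO promoter activity; plate controls were median of neutral control wells for no effect and mitoxantrone controls for full effect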
N-glyco inh – blocks N-linked glycosylation in D54 reporter cells. D54 ERlucT glycosylation luciferase reporter, 24 h; percent of 100 nM tunicamycin response. reporter increase, % at 12.5 µM. hit rate 0.23% among 360,000. AID 588692;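 active = mean luciferase reporter signal, scaled so untreated is 0 and the glycosylation-blocking control 100, at or above a set limit in every replicate; inconclusive = mean reaches the limit but not every replicate does; inactive = mean below the limit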;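 also: luciferase carries N-glycosylation sites so blocking glycosylation raises the light; 0% = median of neutral control wells and 100% = median of 100 nM tunicamycin wells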
The depositor's hits bear a star; i = inactive; u = inconclusive; x = no result given; [ ] = remark or other dose.

SMILES	FN deposition inh	Env fusion inh	MLL AF4-AF9 inh	EWS-Fli block	PAX8 inh HTS	N-glyco inh
C[C@H](CO)N1C[C@H](C)[C@H](CN(C)S(=O)(=O)c2ccc(Cl)cc2)Oc2ccc(NC(=O)CCN3CCOCC3)cc2C1=O	x	x	1	-4	-6	x
CS(=O)(=O)N(CC(=O)NCc1ccccc1Cl)c1cccc([N+](=O)[O-])c1	12	2	-2	6	14	0
CCC(=O)NC1=C(Cl)C(=O)C(NC(=O)CC)=C(Cl)C1=O	-2	-71	-4	25	86*	6
C[C@@H]1CCCCO[C@H](CN(C)C(=O)c2ccccc2)[C@@H](C)CN([C@H](C)CO)C(=O)c2cc(NC(=O)Nc3ccc(C(F)(F)F)cc3)ccc2O1	x	-9[16.7 µM]	0	-10	7	x
CCC(=O)N(C)C[C@H]1Oc2cc(C#Cc3ccccc3)ccc2S(=O)(=O)N([C@@H](C)CO)C[C@H]1C	-12	3[16.7 µM]	1	13	14	x
CC[n+]1ccccc1/C=C1\Sc2ccc(C)cc2N1C	-18	29	-1	55*	42	10
CCc1cnc(N2[C@@H](C#N)[C@H](c3ccc(C#Cc4ccccc4F)cc3)[C@@H]2CO)s1	-1	59*[16.7 µM]	-6	-14	-8	x
COc1ccc(NC(=O)CSc2nc(N)c(C(=O)Nc3ccc(N(C)C)cc3)s2)cc1	x	x	x	x	x	-6
CC(C)NC(=O)c1cc(-c2cccs2)nc2ccccc12	5	11	7	2	-10	3
CC(=O)c1c(C)n([O-])c2cc(F)c(F)cc2[n+]1=O	-27	-80	3	63*	35	-3
C[C@@H]1CCCCO[C@H](CN(C)C(=O)Nc2ccc(C(F)(F)F)cc2)[C@H](C)CN([C@@H](C)CO)C(=O)c2cc(NC(=O)Nc3ccc(C(F)(F)F)cc3)ccc2O1	-1	17[16.7 µM]	x	-14	-1	x
CCOc1ccccc1NC(=O)NC1CCCc2ccccc21 (stereo not drawn)	1	59*	0	5	15	-4
COc1ccc(/C=C2\SC(=Nc3ccccc3OC)NC2=O)cc1	-4	1	7	4	24	12
C[C@H]1CN([C@@H](C)CO)S(=O)(=O)c2ccc(C#Cc3ccccc3F)cc2O[C@@H]1CN(C)CC1CCOCC1	x	21[16.7 µM]	-6	-3	90*	x
Cc1cc(C(=O)Nc2cccc3c2O[C@@H](CN(C)Cc2ccccc2)[C@@H](C)CN([C@H](C)CO)C3=O)n(C)n1	x	-9[16.7 µM]	-1	1	-6	x
O=C(c1cccc(F)c1)N1CC2(C1)[C@H](c1ccccc1)[C@H](CO)N2C(=O)C1CCOCC1	x	x	-1	-3	x	x
C#CCOCCOCCOCCNc1nc(N2CCN(C(=O)[C@H](CCCCN)n3cc([C@@H](N)[C@H](C)CC)nn3)CC2)nc(N2CCN(C(=O)[C@H](CCCCN)n3cc([C@@H](N)CC(N)=O)nn3)CC2)n1	-2	0	60*	-2	3	3
CNC[C@@H]1Oc2cc(C#CC(C)(C)O)ccc2S(=O)(=O)N([C@H](C)CO)C[C@H]1C	2	13[16.7 µM]	-1	-4	x	x
NC(N)=N/N=C/c1ccc2cccc(OCc3ccccc3)c2n1	0	-29	10	11	7	29*
C#CC(=O)N(c1ccc(OC)cc1OC)C(C(=O)NC1CCCC1)c1cccs1 (stereo not drawn)	29	109*	1	61*	93*	-22
CCOC(=O)c1cc2c(C)n(-c3ccc(OCC)cc3)c(C)c2ccc1=O	3	61*	x	x	x	-3
CC(=O)Nc1cc(-c2cccc(C(=O)NCCN(C)C)c2)cn2c(-c3ccccc3)cnc12	8	-4	-8	-5	8	-3
CCCCC1(CO)C(=O)N(c2ccccc2)N(c2ccccc2)C1=O	-3	-1	0	0	1	1
CCCNC(=O)N1CC2(CN(C(=O)C3CCOCC3)C2)c2c([nH]c3cc(OC)ccc23)[C@@H]1CO	x	x	2	-5	x	x
Cc1cc2nc3ccc(=[N+](C)C)cc-3sc2cc1N	x	x	x	x	x	-20
SMILES	FN deposition inh	Env fusion inh	MLL AF4-AF9 inh	EWS-Fli block	PAX8 inh HTS	N-glyco inh
CC(=O)Nc1ccc(-c2ccnc3c2CC(C(=O)NCc2ccccc2)O3)cc1 (stereo not drawn)	-11	-111	-1	51*	92*	16
O=C(N/N=C/c1ccc[nH]1)c1ccccc1OCc1ccc(F)cc1	-2	0	-15	2	12	3
Cc1ccc(C(=O)c2cc([N+](=O)[O-])ccc2N2CCCCC2)c(C)c1	-22	-41	8	48	89*	-5
CCN(c1ccccc1)c1ncnc2c1cnn2-c1ccccc1	1	-32	28*	-101	-164	0
COC(=O)C1C(=O)C=C(Nc2ccc(F)cc2)CC1c1ccc(OC)cc1 (stereo not drawn)	-5	-18	x	x	-56	1
COc1ccc(Nc2c3ccccc3nc3ccccc23)cc1	10	1	13	9	17	42*
CCCC1=Nc2cc(C(=O)NCCCOCC)ccc2Sc2ccccc21	x	63	x	x	99*	4
CC(C)NC(=O)Nc1ccc2c(c1)C(=O)N([C@@H](C)CO)C[C@@H](C)[C@H](CN(C)C(=O)NC(C)C)OCCCC[C@H](C)O2	-11	-86[16.7 µM]	-5	x	8	x
C[C@@H]1CCCCO[C@H](CN(C)Cc2ccc(C(F)(F)F)cc2)[C@@H](C)CN([C@@H](C)CO)C(=O)c2cc(N(C)C)ccc2O1	x	4[16.7 µM]	6	-15	-17	x
C[C@@H]1CCCCO[C@H](CN(C)C(=O)Nc2ccc(F)cc2)[C@@H](C)CN([C@@H](C)CO)C(=O)c2cc(NC(=O)NC3CCCCC3)ccc2O1	x	-18[16.7 µM]	-1	4	66*	x
O=C(Nc1ccccc1F)c1ccc([N+](=O)[O-])s1	2	-14	-4	11	10	-1
CCC(=O)OCC(=O)N=c1sccn1Cc1ccc(C)cc1	x	-7	3	x	9	1
CCC(C)(C)NC(=O)C(c1ccccc1F)N(Cc1ccco1)C(=O)c1csnn1 (stereo not drawn)	x	53*	x	x	-16	0
COc1ccccc1-c1cnc2c(c1)C(=O)N([C@H](C)CO)C[C@@H](C)[C@H](CN(C)Cc1ccc(F)cc1)O2	17	23[16.7 µM]	8	-4	23	x
N#Cc1cccc(-c2ccc3c(c2)[C@H]2[C@H](CCN2S(=O)(=O)c2ccccc2)[C@@H](CO)N3)c1	16	x	1	-2	-1	x
O=C(CSc1nc2ncccc2[nH]1)NC1CCCC1	-22	i	40*	-4	-18	0
O=CNc1cc(-c2ccccc2Oc2ccccc2)cn2c(-c3ccc(F)cc3)cnc12	-3	-45	4	13	49	10
COc1cccc(S(=O)(=O)Nc2ccc3c(c2)[C@H]2C[C@@H](CC(=O)NCc4ccc(Cl)cc4)O[C@H](CO)[C@H]2O3)c1	x	36[16.7 µM]	0	32	63*	x
C[C@H]1CCCCO[C@H](CN(C)CC2CCCCC2)[C@@H](C)CN([C@@H](C)CO)C(=O)c2cc(NC(=O)Nc3ccc(F)cc3)ccc2O1	x	u	10	49	68*	x
Cc1ccc(S(=O)(=O)Nc2ccc3c(c2)C(=O)N([C@H](C)CO)C[C@@H](C)[C@H](CN(C)Cc2ccc(C(F)(F)F)cc2)OCCCC[C@@H](C)O3)cc1	-4	65*[16.7 µM]	2	13	102*	x
CN(C)c1cc[n+](CC(=O)Nc2ccc(Oc3ccccc3)cc2)cc1	2	28	x	18	89*	14

Screening results deposited in PubChem by Broad Institute.
